In ChEMBL document CHEMBL1649483, “Molecular analysis of the gyrA and gyrB quinolone resistance-determining regions of fluoroquinolone-resistant Clostridium difficile mutants selected in vitro” (2009):
Values after ≈ are worked out from the molar mass of the structure shown.

What was measured:
Format in all cases: functional
Clostridioides difficile [1] = test: Antimicrobial activity against Clostridium difficile A422g harboring GyrA Asp81Asn mutant gene selected after 8 ug/ml of moxifloxacin by Etest method
Method in brief: (§1)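 Stable in vitro-selected mutant tested for gatifloxacin susceptibility by Etest, per the manufacturer's instructions, with an 8 μg/ml breakpoint. For selection, the parent was grown in antibiotic-free brain heart infusion (BHI) for 24 h at 35°C under anaerobic conditions. […] Later steps used double the MIC. Stability was confirmed by three subcultures.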

Clostridioides difficile [2] = test: Antimicrobial activity against Clostridium difficile A422e selected after 4 ug/ml of moxifloxacin by Etest method; method in brief: as §1
Clostridioides difficile [3] = test: Antimicrobial activity against Clostridium difficile 630A selected after 4 ug/ml of levofloxacin by Etest method; method in brief: as §1
Clostridioides difficile [4] = test: Antimicrobial activity against Clostridium difficile BI2B selected after 4 ug/ml of levofloxacin by Etest method; method in brief: as §1
Clostridioides difficile [5] = test: Antimicrobial activity against Clostridium difficile 630e selected after 4 ug/ml of moxifloxacin by Etest method; method in brief: as §1
Clostridioides difficile [6] = test: Antimicrobial activity against Clostridium difficile CD5 2-g harboring GyrA Ala118Ser, Thr82Ala and GyrB Ser416Ala mutant genes selected after 8 ug/ml of moxifloxacin by Etest method
Clostridioides difficile [7] = test: Antimicrobial activity against Clostridium difficile C253d selected after 4 ug/ml of moxifloxacin by Etest method
Clostridioides difficile [8] = test: Antimicrobial activity against Clostridium difficile CD5a harboring GyrB Ser416Ala mutant gene selected after 2 ug/ml of moxifloxacin by Etest method
Clostridioides difficile [9] = test: Antimicrobial activity against Clostridium difficile 630F harboring GyrA Ala118Val mutant gene selected after 8 ug/ml of levofloxacin by Etest method; method in brief: as §1
Clostridioides difficile [10] = test: Antimicrobial activity against Clostridium difficile C253C selected after 4 ug/ml of levofloxacin by Etest method
Clostridioides difficile [11] = test: Antimicrobial activity against Clostridium difficile CD5h harboring GyrA Ala92Glu and GyrB Ser416Ala mutant genes selected after 8 ug/ml of moxifloxacin by Etest method
Clostridioides difficile [12] = test: Antimicrobial activity against Clostridium difficile CD5i harboring GyrA Ala92Glu and GyrB Ser416Ala mutant genes selected after 8 ug/ml of moxifloxacin by Etest method
Clostridioides difficile [13] = test: Antimicrobial activity against Clostridium difficile A422E harboring GyrB Leu451Phe mutant gene selected after 8 ug/ml of levofloxacin by Etest method; method in brief: as §1
Clostridioides difficile [14] = test: Antimicrobial activity against Clostridium difficile CD5f harboring GyrB Ser416Ala mutant gene selected after 4 ug/ml of moxifloxacin by Etest method
Clostridioides difficile [15] = test: Antimicrobial activity against Clostridium difficile BI2e harboring GyrB Arg447Lys and Asp426Asn mutant gene selected after 32 ug/ml of moxifloxacin by Etest method; method in brief: as §1
Clostridioides difficile [16] = test: Antimicrobial activity against Clostridium difficile C253B selected after 4 ug/ml of levofloxacin by Etest method
Clostridioides difficile [17] = test: Antimicrobial activity against Clostridium difficile A422h harboring GyrA Asp81Asn mutant gene selected after 8 ug/ml of moxifloxacin by Etest method; method in brief: as §1
Clostridioides difficile [18] = test: Antimicrobial activity against Clostridium difficile BI2 by Etest method
Method in brief: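 Parent clinical or nontoxigenic isolate tested for gatifloxacin susceptibility by Etest, run per the manufacturer's instructions; a fluoroquinolone breakpoint of 8 μg/ml was applied.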

Clostridioides difficile [19] = test: Antimicrobial activity against Clostridium difficile CD25 expressing tcdA, tcdB gene and GyrB Ser416Ala mutant gene by Etest method
Clostridioides difficile [20] = test: Antimicrobial activity against Clostridium difficile A422c selected after 2 ug/ml of moxifloxacin by Etest method; method in brief: as §1
Clostridioides difficile [21] = test: Antimicrobial activity against Clostridium difficile A422f selected after 4 ug/ml of moxifloxacin by Etest method; method in brief: as §1
Clostridioides difficile [22] = test: Antimicrobial activity against Clostridium difficile C253E selected after 8 ug/ml of levofloxacin by Etest method
Clostridioides difficile [23] = test: Antimicrobial activity against Clostridium difficile 630b selected after 2 ug/ml of moxifloxacin by Etest method; method in brief: as §1
Clostridioides difficile [24] = test: Antimicrobial activity against Clostridium difficile A422C selected after 4 ug/ml of levofloxacin by Etest method; method in brief: as §1
Clostridioides difficile [25] = test: Antimicrobial activity against Clostridium difficile CD5C harboring GyrB Ser416Ala mutant gene selected after 4 ug/ml of levofloxacin by Etest method
Clostridioides difficile [26] = test: Antimicrobial activity against Clostridium difficile A422I harboring GyrA Thr82Ile and GyrB Leu451Phe mutant genes selected after 8 ug/ml of levofloxacin by agar dilution method
Clostridioides difficile [27] = test: Antimicrobial activity against Clostridium difficile CD5i harboring GyrA Ala92Glu and GyrB Ser416Ala mutant genes selected after 8 ug/ml of moxifloxacin by agar dilution method
Clostridioides difficile [28] = test: Antimicrobial activity against Clostridium difficile CD5C harboring GyrB Ser416Ala mutant gene selected after 4 ug/ml of levofloxacin by agar dilution method
Clostridioides difficile [29] = test: Antimicrobial activity against Clostridium difficile BI2F harboring GyrB Glu466Lys mutant gene selected after 8 ug/ml of levofloxacin by agar dilution method
Clostridioides difficile [30] = test: Antimicrobial activity against Clostridium difficile C253i harboring GyrA Ala118Ser mutant gene selected after 8 ug/ml of moxifloxacin by agar dilution method
Clostridioides difficile [31] = test: Antimicrobial activity against Clostridium difficile A422c selected after 2 ug/ml of moxifloxacin by agar dilution method
Clostridioides difficile [32] = test: Antimicrobial activity against Clostridium difficile BI2b harboring GyrB Arg447Lys mutant gene selected after 2 ug/ml of moxifloxacin by agar dilution method
Clostridioides difficile [33] = test: Antimicrobial activity against Clostridium difficile C253e selected after 4 ug/ml of moxifloxacin by agar dilution method
Clostridioides difficile [34] = test: Antimicrobial activity against Clostridium difficile C253g harboring GyrA Ala118Ser mutant gene selected after 8 ug/ml of moxifloxacin by agar dilution method
Clostridioides difficile [35] = test: Antimicrobial activity against Clostridium difficile BI2A selected after 4 ug/ml of levofloxacin by agar dilution method
Clostridioides difficile [36] = test: Antimicrobial activity against Clostridium difficile BI2c harboring GyrB Arg447Lys mutant gene selected after 2 ug/ml of moxifloxacin by agar dilution method
Clostridioides difficile [37] = test: Antimicrobial activity against Clostridium difficile CD5f harboring GyrB Ser416Ala mutant gene selected after 4 ug/ml of moxifloxacin by agar dilution method
Clostridioides difficile [38] = test: Antimicrobial activity against Clostridium difficile A422G harboring GyrA Thr82Ile and GyrB Leu451Phe mutant genes selected after 8 ug/ml of levofloxacin by agar dilution method
Clostridioides difficile [39] = test: Antimicrobial activity against Clostridium difficile CD5B harboring GyrB Ser416Ala mutant gene selected after 4 ug/ml of levofloxacin by agar dilution method
Clostridioides difficile [40] = test: Antimicrobial activity against Clostridium difficile BI2D harboring GyrB Glu466Lys mutant gene selected after 8 ug/ml of levofloxacin by agar dilution method
Clostridioides difficile [41] = test: Antimicrobial activity against Clostridium difficile A422E harboring GyrB Leu451Phe mutant gene selected after 8 ug/ml of levofloxacin by agar dilution method

**Q.** What does the source list for `COc1c(N2CCNC(C)C2)c(F)cc2c(=O)c(C(=O)O)cn(C3CC3)c12` (stereo unspecified) [GATIFLOXACIN]?
**A.** MIC (Clostridioides difficile [1]): ≥ 32 µg/mL; MIC (Clostridioides difficile [2]): 1.5 µg/mL; MIC (Clostridioides difficile [3]): 0.75 µg/mL; MIC (Clostridioides difficile [4]): 2 µg/mL; MIC (Clostridioides difficile [5]): 2 µg/mL; MIC (Clostridioides difficile [6]): 16 µg/mL; MIC (Clostridioides difficile [7]): 1 µg/mL; MIC (Clostridioides difficile [8]): 0.75 µg/mL; MIC (Clostridioides difficile [9]): 3 µg/mL; MIC (Clostridioides difficile [10]): 0.5 µg/mL; MIC (Clostridioides difficile [11]): 3 µg/mL; MIC (Clostridioides difficile [12]): 3 µg/mL; MIC (Clostridioides difficile [13]): 2 µg/mL; MIC (Clostridioides difficile [14]): 0.75 µg/mL; MIC (Clostridioides difficile [15]): 6 µg/mL; MIC (Clostridioides difficile [16]): 0.5 µg/mL; MIC (Clostridioides difficile [17]): ≥ 32 µg/mL; MIC (Clostridioides difficile [18]): 0.75 µg/mL (≈ 2 µM); MIC (Clostridioides difficile [19]): 0.5 µg/mL (≈ 1.33 µM); MIC (Clostridioides difficile [20]): 1.5 µg/mL; MIC (Clostridioides difficile [21]): 1.5 µg/mL; MIC (Clostridioides difficile [22]): 1 µg/mL; MIC (Clostridioides difficile [23]): 0.75 µg/mL; MIC (Clostridioides difficile [24]): 1 µg/mL; MIC (Clostridioides difficile [25]): 0.5 µg/mL

**Q.** For `C[C@H]1COc2c(N3CCN(C)CC3)c(F)cc3c(=O)c(C(=O)O)cn1c23.C[C@H]1COc2c(N3CCN(C)CC3)c(F)cc3c(=O)c(C(=O)O)cn1c23.O` [LEVOFLOXACIN], which MIC (Clostridioides difficile [26]) is on record?
**A.** 64 µg/mL

**Q.** And the MIC (Clostridioides difficile [27])?
**A.** 16 µg/mL

**Q.** What about the MIC (Clostridioides difficile [28]) of the same compound?
**A.** 1 µg/mL

**Q.** And the MIC (Clostridioides difficile [29])?
**A.** 16 µg/mL

**Q.** And the MIC (Clostridioides difficile [30])?
**A.** 64 µg/mL

**Q.** And the MIC (Clostridioides difficile [31])?
**A.** 4 µg/mL

**Q.** And the MIC (Clostridioides difficile [32])?
**A.** 8 µg/mL

**Q.** What about the MIC (Clostridioides difficile [33]) of the same compound?
**A.** 4 µg/mL

**Q.** And the MIC (Clostridioides difficile [34])?
**A.** 64 µg/mL

**Q.** What about the MIC (Clostridioides difficile [35]) of the same compound?
**A.** 1 µg/mL

**Q.** And the MIC (Clostridioides difficile [36])?
**A.** 8 µg/mL

**Q.** And the MIC (Clostridioides difficile [37])?
**A.** 2 µg/mL

**Q.** What about the MIC (Clostridioides difficile [38]) of the same compound?
**A.** 64 µg/mL

**Q.** And the MIC (Clostridioides difficile [39])?
**A.** 1 µg/mL

**Q.** And the MIC (Clostridioides difficile [40])?
**A.** 16 µg/mL

**Q.** And the MIC (Clostridioides difficile [41])?
**A.** 2 µg/mL
